The results in this text go back to ChEMBL document CHEMBL1128192, “Differences in backbone structure between angiotensin II agonists and type I antagonists” (J Med Chem, 1995).

Where a SMILES comes first, the peptide text is derived from it. [ ]: non-standard residue; d: D form. Nva(5-OH) = N[C@@H](CCCO)C(=O)O; Aib = CC(C)(N)C(=O)O; Sar = CNCC(=O)O

The target of test [1] is T1, Angiotensin II receptor (AT-1) type-1 (Rattus norvegicus, UniProt P29089+P25095).
T1 sequence (P29089 whole entry): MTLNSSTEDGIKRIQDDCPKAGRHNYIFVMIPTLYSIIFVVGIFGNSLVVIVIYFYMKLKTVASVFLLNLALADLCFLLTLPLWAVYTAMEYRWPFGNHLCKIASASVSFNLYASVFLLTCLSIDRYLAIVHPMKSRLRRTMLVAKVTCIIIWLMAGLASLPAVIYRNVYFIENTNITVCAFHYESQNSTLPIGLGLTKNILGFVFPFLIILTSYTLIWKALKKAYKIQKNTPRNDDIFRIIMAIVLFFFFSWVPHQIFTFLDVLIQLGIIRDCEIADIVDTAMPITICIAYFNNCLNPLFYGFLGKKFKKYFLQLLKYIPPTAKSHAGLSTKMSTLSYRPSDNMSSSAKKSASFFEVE
T1 sequence (P25095 whole entry): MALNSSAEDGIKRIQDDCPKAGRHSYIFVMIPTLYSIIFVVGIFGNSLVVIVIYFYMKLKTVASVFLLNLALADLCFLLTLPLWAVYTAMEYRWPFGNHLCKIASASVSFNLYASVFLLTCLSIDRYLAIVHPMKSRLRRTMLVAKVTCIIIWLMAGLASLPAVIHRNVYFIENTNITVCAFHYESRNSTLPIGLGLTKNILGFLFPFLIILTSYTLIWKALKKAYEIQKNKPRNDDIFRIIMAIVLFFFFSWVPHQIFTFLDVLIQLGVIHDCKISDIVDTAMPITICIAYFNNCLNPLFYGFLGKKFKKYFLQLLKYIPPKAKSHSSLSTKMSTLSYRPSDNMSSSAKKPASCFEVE
Put plainly: Antagonist activity against Angiotensin II receptor type 1 as pA2. The test is classed as functional. In short, it runs like this:
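Isolated uterus from diethylstilbestrol-primed (25 μg im, 24 h) female virgin Sprague–Dawley rats, in DeJalons solution. An ANGII noncumulative dose-response curve was first set up in each tissue. Antagonist was added 2 min before ANGII, with EC50 reproducibility checked before and after. pA2 is the −log antagonist concentration that cuts the ED50 ANGII response to that of an ED50/2 dose, as the mean of ≥3 tissues.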

For test [2], the target named is Angiotensin II receptor (Rattus norvegicus) (UniProt P29089+P25095+P35351). Kind of test: Agonist activity at Angiotensin II receptor. Format: functional. In short, it runs like this: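 Uteri from female virgin Sprague–Dawley rats (150–200 g) given 25 μg diethylstilbestrol im 24 h before sacrifice. Horns were cleaned and bathed in DeJalons solution. Contractions were recorded with noncumulative dosing, with washout at peak response and 10 min rest between challenges. Activity is relative to human ANGII as standard, as the mean of at least three tissues.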
Chain of Angiotensin II receptor (Rattus norvegicus) (P35351 whole entry, looked up, one chain of several): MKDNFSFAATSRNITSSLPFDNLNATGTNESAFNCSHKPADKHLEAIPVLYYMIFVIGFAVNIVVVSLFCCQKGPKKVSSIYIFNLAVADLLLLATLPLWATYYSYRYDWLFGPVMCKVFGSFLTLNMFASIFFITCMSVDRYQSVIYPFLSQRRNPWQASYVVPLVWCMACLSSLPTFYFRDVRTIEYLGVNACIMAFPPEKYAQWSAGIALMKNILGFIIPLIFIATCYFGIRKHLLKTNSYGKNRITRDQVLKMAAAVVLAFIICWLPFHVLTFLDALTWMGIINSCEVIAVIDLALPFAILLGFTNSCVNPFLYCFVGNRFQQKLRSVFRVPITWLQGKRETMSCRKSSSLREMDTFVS

Turning to `CC[C@H](C)[C@H](NC(=O)[C@H](Cc1ccc(O)cc1)NC(=O)[C@@H](NC(=O)[C@H](CCCN=C(N)N)NC(=O)[C@@H](N)CC(=O)O)C(C)C)C(=O)N[C@@H](Cc1c[nH]cn1)C(=O)N1CCC[C@H]1C(=O)N[C@@H](CCOC)C(=O)O`, in test [1], the pA2 is reported as 7.5. Moreover, the Agonist activity in test [2] is below 0.1%. For `CC[C@H](C)[C@H](NC(=O)[C@H](Cc1ccc(O)cc1)NC(=O)[C@@H](NC(=O)[C@@H](N)CCCN=C(N)N)C(C)C)C(=O)N[C@@H](Cc1c[nH]cn1)C(=O)N1CCC[C@H]1C(=O)N[C@@H](CCOC)C(=O)O`, in that order: below 6 and below 0.1%.

In test [1], `CC[C@H](C)[C@H](NC(=O)[C@H](CCCO)NC(=O)[C@@H](NC(=O)[C@H](CCCN=C(N)N)NC(=O)C(C)(C)N)C(C)C)C(=O)N[C@@H](Cc1c[nH]cn1)C(=O)N1CCC[C@H]1C(=O)N[C@@H](Cc1ccccc1)C(=O)O` (H-[Aib]RV[Nva(5-OH)]IHPF-OH) yielded a pA2 below 6.

`CC[C@H](C)[C@H](NC(=O)[C@@H]1CCCN1C(=O)[C@H](Cc1c[nH]cn1)NC(=O)[C@@H](NC(=O)[C@H](CCCO)NC(=O)[C@@H](NC(=O)[C@H](CCCN=C(N)N)NC(=O)C(C)(C)N)C(C)C)[C@@H](C)CC)C(=O)O` (H-[Aib]RV[Nva(5-OH)]IHPI-OH) showed a pA2 in test [1] of 6.2. Turning to `CC[C@H](C)[C@H](NC(=O)[C@H](CCCO)NC(=O)[C@@H](NC(=O)[C@H](CCCN=C(N)N)NC(=O)CNC)C(C)C)C(=O)N[C@@H](Cc1c[nH]cn1)C(=O)N1CCC[C@H]1C(=O)N[C@@H](Cc1ccccc1)C(=O)O` (H-[Sar]RV[Nva(5-OH)]IHPF-OH), the pA2 in test [1] was below 6.

In test [1], `CC[C@H](C)[C@H](NC(=O)[C@@H]1CCCN1C(=O)[C@H](Cc1c[nH]cn1)NC(=O)[C@@H](NC(=O)[C@H](CCCO)NC(=O)[C@@H](NC(=O)[C@H](CCCN=C(N)N)NC(=O)CNC)C(C)C)[C@@H](C)CC)C(=O)O` (H-[Sar]RV[Nva(5-OH)]IHPI-OH) came in with a pA2 below 5. With `CC[C@H](C)[C@H](NC(=O)C(Cc1ccc(C(=O)O)cc1)NC(=O)[C@@H](NC(=O)[C@H](CCCN=C(N)N)NC(=O)CNC)C(C)C)C(=O)N[C@@H](Cc1c[nH]cn1)C(=O)N1CCC[C@H]1C(=O)N[C@@H](Cc1ccccc1)C(=O)O` (mixture of isomers), the pA2 in test [1] is below 5. On the same count and under the same terms, the value for `CC[C@H](C)[C@H](NC(=O)C(Cc1ccc(C(F)(F)F)cc1)NC(=O)[C@@H](NC(=O)[C@H](CCCN=C(N)N)NC(=O)CNC)C(C)C)C(=O)N[C@@H](Cc1c[nH]cn1)C(=O)N1CCC[C@H]1C(=O)N[C@@H](Cc1ccccc1)C(=O)O` (mixture of isomers) was below 5. Molecule `CC[C@H](C)[C@H](NC(=O)[C@H](Cc1ccc(O)cc1)NC(=O)[C@@H](NC(=O)[C@H](CCCN=C(N)N)NC(=O)CNC)C(C)C)C(=O)N[C@@H](Cc1c[nH]cn1)C(=O)N1CCC[C@H]1C(=O)N[C@@H](CCOC)C(=O)O` (stereo in doubt; form 1) displayed a pA2 in test [1] of 7.6. This molecule yielded an Agonist activity in test [2] below 0.1%.
